From PMC10959575 (Journal of the American Society for Mass Spectrometry, 2023)

Key:
WT α-syn [1] = molecular target: T1, WT α-syn (Homo sapiens, UniProt P37840); assay: Native MS of WT α-syn with CLR01; format: binding
In short: (§1)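 Protein at 10–30 μM in 20 mM ammonium acetate, with ligand added to 10–50 μM. Electrosprayed at 1–2 kV on a 15T FT-ICR (capillary exit 100 V, deflector 200 V, funnel 90 V, skimmer 50 V). Spectra deconvolved. Percent binding calculated from intensities of unbound and ligand-bound peaks.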

A30P α-syn [2] = molecular target: T2, A30P α-syn (Homo sapiens, UniProt P37840, A30P); assay: Native MS of A30P α-syn with CLR01; format: binding; conditions: native solution conditions
In short: as §1

[3] = molecular target: wild type α-syn, acetylated α-syn, and phosphorylated α-syn (Homo sapiens, UniProt P37840); assay: Native MS of equimolar proteoform mixture with equimolar CLR01; format: binding; conditions: equimolar ratio of CLR01
In short: as §1

α-syn [4] = molecular target: T3, α-syn (Homo sapiens, UniProt P37840); assay: Native MS of α-syn/Mn2+/CLR01 solution, 1:5:3 molar ratio; format: binding
In short: as §1

α-syn [5] = molecular target: T3, α-syn; assay: Native MS of α-syn/Cu2+/CLR01 solution, 1:1:3 molar ratio; format: binding
In short: as §1

wildtype α-syn = wildtype α-syn (Homo sapiens, UniProt P37840); assay: ECD top-down FT-ICR MS, binding site location on WT α-syn; conditions: 13+ charge state, α-syn bound with 2 CLR01 molecules
In short: (§2)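 Protein (10–30 μM) in 20 mM ammonium acetate with test compound at 10–50 μM. Native ESI on a 15T FT-ICR: spray 1–2 kV, capillary exit 100 V, deflector 200 V, funnel 90 V, skimmer 50 V. Complexes isolated with 5–20 m/z notch, then ECD (bias 1 V, pulse 10–50 ms). Fragments deconvoluted at S/N 2. c/z ions assigned at 5 ppm error, with ligand as unlocalized modification.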

A30P α-syn [6] = molecular target: T2, A30P α-syn; assay: ECD top-down FT-ICR MS, binding site location on A30P α-syn; conditions: A30P α-syn with 2 CLR01 molecules bound
In short: as §2

WT α-syn [7] = molecular target: T1, WT α-syn; assay: IM-MS of WT α-syn with CLR01
In short: (§3)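 IM-MS on a quadrupole-IM-time-of-flight instrument: spray 1–2 kV, sampling cone 10–20 V, source offset 20 V. Spectra taken over the full m/z range, with each charge state extracted over its [M+nH]ⁿ⁺ peak. Ligand at 5x molar concentration for wild-type protein; metal-bound protein with ligand at a 1:3 molar ratio.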

A30P α-syn [8] = molecular target: T2, A30P α-syn; assay: IM-MS of A30P α-syn/CLR01 complexes; conditions: 8+ and 9+ charge states
In short: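 WT and A30P α-syn (10–30 μM) in 20 mM ammonium acetate, with test compound at 5x molar excess. Read on a quadrupole-IM-TOF instrument: spray 1–2 kV, sampling cone 10–20 V, source offset 20 V. IM spectra taken over the full m/z range. Per-charge-state data extracted over the [M+nH]ⁿ⁺ peak.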

phosphorylated α-syn = phosphorylated α-syn (Homo sapiens, UniProt P37840); assay: IM-MS of phosphorylated α-syn with CLR01; conditions: 9+ charge state
In short: (§4)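 Acetylated (made as previously described) or phosphorylated α-syn in 20 mM ammonium acetate, mixed 1:1 molar with test compound. Ion mobility–MS run on a quadrupole-IM-TOF: spray 1–2 kV, sampling cone 10–20 V, source offset 20 V. Mobiligrams extracted per charge state over the [M+nH]ⁿ⁺ peak.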

acetylated α-syn = acetylated α-syn (Homo sapiens, UniProt P37840); assay: IM-MS of acetylated α-syn with CLR01; conditions: 9+ charge state
In short: as §4

α-syn/ Cu^2+ complex = α-syn/ Cu^2+ complex (Homo sapiens, UniProt P37840); assay: IM-MS of the α-syn/Cu2+ complex with and without CLR01; conditions: 9+ charge state
In short: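 Copper-bound α-syn in 20 mM ammonium acetate, analysed with test compound at 1:3 molar ratio and without it. Mobility measured by quadrupole-IM-TOF: spray 1–2 kV, sampling cone 10–20 V, source offset 20 V. Data for each charge state extracted over the [M+nH]ⁿ⁺ peak.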

α-syn [9] = molecular target: T3, α-syn; assay: IM-MS of α-syn with Mn2+ and CLR01
In short: as §3

tau protein = conditions: IM-MS; cited from earlier work
α-syn [10] = molecular target: T3, α-syn; conditions: IM-MS; cited from earlier work
[11] = molecular target: α-syn/Mn^2+/CLR01 complex (Homo sapiens, UniProt P37840); assay: ECD top-down FT-ICR MS of the α-syn/Mn2+/CLR01 complex; format: binding
In short: (§5)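 ESI on a 15T FT-ICR instrument: spray 1–2 kV, capillary exit 100 V, deflector plate 200 V, funnel 90 V, skimmer 50 V. Complex ions isolated with a 5–20 m/z notch, then fragmented by ECD (bias 1 V, pulse 10–50 ms). Product spectra deconvoluted with S/N limit 2. c- and z-ions assigned at 5 ppm error, with ligand and metals as unlocalized modifications.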

[12] = molecular target: α-syn/Cu^2+/CLR01 complex (Homo sapiens, UniProt P37840); assay: ECD top-down FT-ICR MS of the α-syn/Cu2+/CLR01 complex; format: binding
In short: as §5

## CLR01
WT α-syn [1]; CLR01 at 5x molar concentration
  CLR01 in solution bound to the protein: 63%
WT α-syn [1]; CLR01 at 5x molar concentration, deconvolved mass spectrum
  number of CLR01 binding events observed: up to 5
WT α-syn [1]; WT α-syn titrated with CLR01, thought to bind nonspecifically
  Kd values for the fourth and fifth binding sites: did not converge well
A30P α-syn [2]
  number of CLR01 binding events observed: up to 5
  total CLR01 bound to the protein: 74%
[3]
  number of CLR01 molecules that bind each proteoform: up to 2
α-syn [4]; 1:5:3 α-syn:Mn2+:CLR01
  number of CLR01 binding events observed: ≤ 4
α-syn [4]; 1 CLR01 molecule bound
  α-syn bound by Mn2+: 89%
α-syn [4]; 2 CLR01 molecules bound
  α-syn bound by Mn2+: 92%
α-syn [5]; 1:1:3 α-syn:Cu2+:CLR01
  number of CLR01 molecules bound simultaneously with Cu2+: Up to 3
α-syn [5]; 3 CLR01 molecules bound
  α-syn bound by Cu2+: 57%
Wildtype α-syn
  binding location of the second CLR01 molecule: K12 with a secondary binding location at K21
A30P α-syn [6]
  CLR01 binding location: K10 and K12 with a possible additional site of binding at K21
WT α-syn [7]; 9+ charge state, 1 CLR01 molecule bound
  change of ion mobiligram on CLR01 binding: increase in abundance of the early arriving ensemble
WT α-syn [7]; higher charge states such as 12+
  change of ion mobiligram on CLR01 binding: do not show significant shifts
A30P α-syn [8]
  change of ion mobiligram on CLR01 binding: early arriving ensembles increase in abundance
Phosphorylated α-syn
  change of ion mobiligram on CLR01 binding: further increase in abundance of the early arriving ensembles
Acetylated α-syn
  change of ion mobiligram on CLR01 binding: increase in the abundance of early arriving ensembles
α-syn/ Cu^2+ complex; α-syn/Cu2+ complex
  change of ion mobiligram on CLR01 binding: further increases the abundance of the early arriving conformers
α-syn [9]; CLR01 and Mn2+ bound
  structural effect when CLR01 and Mn2+ both bind: the structure of α-syn is compacted
Tau protein
  structural effect of binding on tau protein: compacts the structure of tau protein

## epigallocatechin-3-gallate [EGCG]
α-syn [10]
  structural effect of binding on α-syn: promotes compaction of α-syn structure

## [Mn+2] [Mn^2+]
α-syn [4]; 1:5:3 α-syn:Mn2+:CLR01
  number of Mn2+ binding events observed: up to 5
α-syn [4]; CLR01 not bound to the protein
  α-syn bound by Mn2+: 86%
[11]
  Mn2+ binding location: acidic C-terminal region
α-syn [9]; Mn2+ alone
  structural effect of Mn2+ binding: only slightly compacts

## [Cu+2] [Cu^2+]
α-syn [5]; 0 CLR01 molecules bound
  α-syn bound by Cu2+: 65%
α-syn [5]; 1:1:3 α-syn:Cu2+:CLR01
  number of copper binding events: 1
[12]
  Cu2+ binding location: N-terminus
α-syn/ Cu^2+ complex; no CLR01
  ion mobiligram of Cu2+ bound α-syn versus WT form: early arriving ensembles significantly more abundant
